Measurements from ChEMBL document CHEMBL1124458, “Electrophilic derivatives of purines as irreversible inhibitors of A1 adenosine receptors” (J Med Chem, 1989).
Values belong to the compound of their own block, whether it stands above or below them.

Key:
[1] = biological target: T1, Adenosine receptor A1 (Rattus norvegicus) (UniProt P25099); test: Percentage inhibition of [125I]APNEA binding to adenosine A1 receptor from rat brain after 45 min incubation at 500 nM
T1 sequence (whole entry): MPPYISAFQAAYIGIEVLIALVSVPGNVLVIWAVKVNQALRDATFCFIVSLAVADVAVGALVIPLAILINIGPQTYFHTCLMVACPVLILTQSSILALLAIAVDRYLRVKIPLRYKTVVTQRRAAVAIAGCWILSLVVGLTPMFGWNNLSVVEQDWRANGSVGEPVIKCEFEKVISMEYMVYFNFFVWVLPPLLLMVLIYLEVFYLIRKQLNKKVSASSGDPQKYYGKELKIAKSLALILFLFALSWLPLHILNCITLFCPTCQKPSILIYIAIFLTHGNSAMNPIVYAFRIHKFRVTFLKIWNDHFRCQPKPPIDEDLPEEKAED
How it was run: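 Adenosine deaminase-treated rat cerebral cortex membranes were exposed to the ligand for 45 min at 37 °C. They were washed three times, held in buffer with 10⁻⁴ M IBMX for 18 h at 25 °C, washed and re-treated with deaminase. Residual sites were measured by 125I-APNEA saturation (0.1–2.5 nM) against untreated membranes carried through the same procedure.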

Adenosine receptor A1 [2] = biological target: T2, Adenosine receptor A1 (Bos taurus, UniProt P28190); test: Affinity for Adenosine A1 receptor using [125I]APNEA in calf brain.
T2 sequence (P28190 whole entry): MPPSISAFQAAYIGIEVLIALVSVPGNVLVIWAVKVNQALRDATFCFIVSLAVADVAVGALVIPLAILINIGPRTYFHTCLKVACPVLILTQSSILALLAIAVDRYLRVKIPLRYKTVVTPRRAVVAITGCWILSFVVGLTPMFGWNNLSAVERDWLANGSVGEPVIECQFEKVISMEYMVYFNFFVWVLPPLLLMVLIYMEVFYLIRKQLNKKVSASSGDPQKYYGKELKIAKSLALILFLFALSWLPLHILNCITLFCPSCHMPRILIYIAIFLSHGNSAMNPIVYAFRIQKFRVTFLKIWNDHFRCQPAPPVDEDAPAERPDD
How it was run: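 Bovine cerebral cortex membranes were pretreated with adenosine deaminase (0.5 unit/mL, 20 min, 37 °C). Membranes (40 µg) were incubated with 125I-APNEA and competitor for 1 h at 37 °C. Separation was by dilution in cold Tris-HCl/MgCl2/EDTA buffer, pH 8.26, with 0.02% Chaps, then glass-filter filtration and gamma counting. Nonspecific binding was defined with 10⁻⁵ M (R)-PIA.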

Adenosine receptor A1 [3] = biological target: T3, Adenosine receptor A1 (Rattus norvegicus, UniProt P25099); test: Affinity for A1 adenosine receptor using [3H]-N6 -(phenylisopropyl)-adenosine (R)-[3H]-PIA in rat brain; format: tissue-based
T3 sequence (P25099 whole entry): T1 sequence (whole entry)
How it was run: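 Rat cerebral cortex membranes pretreated with adenosine deaminase (0.5 unit/mL, 20 min, 37 °C). Competition against 1 nM (R)-[3H]PIA over a range of ligand concentrations, in triplicate, in at least three experiments. […] For irreversible ligands the value is an apparent Ki.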

[4] = biological target: T4, Adenosine receptors; A1 & A2 (Rattus norvegicus) (UniProt P29276+P25099+P30543); test: Selectivity ratio between Ki for adenosine A2 and A1 receptors; format: protein assay
Adenosine A2 receptor [5] = biological target: T5, Adenosine A2 receptor (Rattus norvegicus, UniProt P29276+P30543); test: Inhibitory affinity for adenosine A2 receptor using [3H]N-ethyladenosine-5'-uronamide; format: protein assay
Adenosine receptor A1 [6] = biological target: T3, Adenosine receptor A1; test: Affinity for adenosine A1 receptor using [3H]-N6 -(phenylisopropyl)-adenosine (R)-[3H]-PIA in rat brain.; format: tissue-based
How it was run: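 Rat cerebral cortex membranes were incubated with 1 nM (R)-[3H]PIA and a range of competitor concentrations. Each point was run in triplicate, in at least three separate experiments.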

[7] = biological target: T1, Adenosine receptor A1 (Rattus norvegicus); test: Percentage inhibition of [125I]APNEA binding to adenosine A1 receptor from rat brain after 45 min incubation at 10 nM
How it was run: (§1)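 Rat cerebral cortex membranes pretreated with adenosine deaminase (0.5 unit/mL, 20 min, 37 °C). Incubated with ligand at the stated concentration for 45 min at 37 °C, then washed three times in Tris/MgCl2/EDTA buffer pH 8.26 with 0.02% Chaps. Then 10⁻⁴ M IBMX for 18 h at 25 °C, washed twice and deaminase-treated again. Untreated membranes went through every step as controls.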

[8] = biological target: T1, Adenosine receptor A1 (Rattus norvegicus); test: Percentage inhibition of [125I]APNEA binding to Adenosine A1 receptor from rat brain after 45 min incubation at 10 nM; how it was run: as §1
Adenosine A2 receptor [9] = biological target: T5, Adenosine A2 receptor; test: Inhibition of [3H]N-ethyladenosine-5'-uronamide binding to Adenosine A2 receptor of rat striatal membrane
[10] = biological target: T1, Adenosine receptor A1 (Rattus norvegicus); test: Percentage inhibition of [125I]APNEA binding to adenosine A1 receptor from rat brain after 45 min incubation at 1 nM; how it was run: as §1
[11] = biological target: T4, Adenosine receptors; A1 & A2 (Rattus norvegicus); test: Relative affinities for Adenosine A2 and Adenosine A1 receptors; format: protein assay

inhibition [1]: 0%
Ki (Adenosine receptor A1 [2]): 3.17 nM
Ki (Adenosine receptor A1 [3]): 266 nM
SMILES: CCCn1c(=O)c2nc(-c3ccc(OCC(=O)NCC=O)cc3)[nH]c2n(CCC)c1=O

Ratio [4]: 1.37
Ki (Adenosine A2 receptor [5]): 70 nM
Ki (Adenosine receptor A1 [6]): 51.1 nM
SMILES: O=C(Cc1ccc(NC(=O)Cc2ccc(Nc3ncnc4c3ncn4C3O[C@H](CO)[C@@H](O)[C@H]3O)cc2)cc1)NCC/N=C(\S)Nc1ccc(S(=O)(=O)[O-])cc1.[Na+] (stereo partly specified)

SMILES: O=C(Cc1ccc(NC(=O)Cc2ccc(Nc3ncnc4c3ncn4C3O[C@H](CO)[C@@H](O)[C@H]3O)cc2)cc1)NCC/N=C(\S)Nc1cccc(N=C=S)c1 (stereo partly specified)
inhibition [7]: > 90%
inhibition [8]: > 90%
Ki (Adenosine A2 receptor [9]): 176 nM
inhibition [10]: 62%
Ratio [11]: 203
